APP 5'UTR act – APP 5'UTR luciferase reporter activation; SH-SY5Y APP 5'UTR luciferase reporter, luminescence; zero percent = DMSO vehicle wells; activation, % at 2 µM; 1% of 190,000 active;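 active = activation above a set limit, based on mean plus 3 SD of controls, cut at about 140% in these data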
FLuc stim CS – firefly luciferase counter-screen for stimulation assays; P08659; ATPlite luciferase biochemical, luminescence, 10 min; 0 = ATP-free wells, 1 = DMSO control; activation factor at 10 µM; 200,000 tested, under 10 active; AID 1027;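 active = luciferase activation factor, scaled between plate controls, of at least 2 with compound at 10 µM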
Target sequence (P08659 whole entry, looked up): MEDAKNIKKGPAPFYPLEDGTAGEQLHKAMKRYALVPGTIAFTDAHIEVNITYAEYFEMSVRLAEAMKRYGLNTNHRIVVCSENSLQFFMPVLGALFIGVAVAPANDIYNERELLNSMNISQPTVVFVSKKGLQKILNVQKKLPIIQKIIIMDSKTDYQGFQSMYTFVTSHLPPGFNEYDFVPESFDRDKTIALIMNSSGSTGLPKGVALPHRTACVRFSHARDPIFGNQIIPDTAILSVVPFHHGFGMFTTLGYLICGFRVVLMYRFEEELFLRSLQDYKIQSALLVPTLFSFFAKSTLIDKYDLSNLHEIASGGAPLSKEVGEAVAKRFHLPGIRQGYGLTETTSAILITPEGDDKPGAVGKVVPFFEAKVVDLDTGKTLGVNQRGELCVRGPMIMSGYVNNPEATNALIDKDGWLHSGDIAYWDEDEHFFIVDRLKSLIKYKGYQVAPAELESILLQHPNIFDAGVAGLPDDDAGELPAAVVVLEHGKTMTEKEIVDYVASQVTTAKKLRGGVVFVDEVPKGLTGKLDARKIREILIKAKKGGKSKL
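Material: luciferase plus luciferin reagent, cell-free. Medium: PBS buffer for ATP. Also added: ATP substrate, dispensed from a 10.24 µM working solution in PBS. Doses: test compounds dosed from 2 mM stocks in 100% DMSO. Incubation: 10 min post-reagent at room temperature. Technique: light output (luminescence). Read-out basis: luminescence gain marking luciferase activators.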
NF-kB neuron act – raises NF-kB expression in human neuronal cells | fold change at 12.5 µM | 1.6% of 190,000 active | AID 1239 | NF-kB reporter expression; stronger effect = higher value; in the data active = fold change above about 3.3
Pf gametocyte – kills late stage P. falciparum gametocytes; P. falciparum stage V gametocytes, ATP luminescence, 24 h; inhibition, % at 10.9 µM; AID 743093; 0.065% of 150,000 active;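 active = inhibition above the mean plus 3 SD of compounds within the control limits, set per campaign, cut at about 38% in these data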;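 note: 0% = DMSO wells and 100% = medium only without gametocytes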
STAT1 activator – activators of IFN-gamma induced STAT1 signaling | NIH 3T3 STAT1-luciferase reporter, luminescence; 100% = IFN-gamma alone, no compound | activation (% of control), % at 5.5 µM | 2.6% of 200,000 active;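 active = activation above the screen-wide mean activation plus 3 SD, cut at about 130% in these data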;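 note: raw ratio to IFN-gamma control signal so 100% means no change and 0% no light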
FLuc inhib CS – counter-screen for luciferase assay inhibitors: firefly luciferase inhibition. P08659. ATPLite firefly luciferase biochemical luminescence, 10 min. inhibition, % at 10 µM. 1.5% of 200,000 active;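 active = inhibition above about 50% when tested at 10 µM, limit read from the data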
* marks the source's active call; other numbers are inactive results. The list is not random: actives were taken first. Their share in the collection is about 3.5%.

What do the screens show for `Cc1ccc(N/C=C/C(=O)c2cccs2)cc1`?
APP 5'UTR act: 214*; FLuc stim CS: 0; NF-kB neuron act: 1.9; STAT1 activator: 22; FLuc inhib CS: 97*

Results for O=C(c1cc2ccccc2o1)N1CCCC1 ?
APP 5'UTR act: 10; FLuc stim CS: 1; NF-kB neuron act: 1.3; Pf gametocyte: 6; STAT1 activator: 104; FLuc inhib CS: -1

How did O=C(Nc1ccc2c(c1)OCCO2)c1cccnc1 do in these assays?
APP 5'UTR act: 27; FLuc stim CS: 0.8; NF-kB neuron act: 1.5; STAT1 activator: 129*; FLuc inhib CS: 17

What do the screens show for `CSc1ccc(-c2ccco2)nn1`?
APP 5'UTR act: 29; FLuc stim CS: 0.7; NF-kB neuron act: 1.7; STAT1 activator: 129*; FLuc inhib CS: 27

How did C=CCNc1ncnc2c1cnn2-c1cccc(C)c1 do in these assays?
APP 5'UTR act: 212*; FLuc stim CS: 0.6; NF-kB neuron act: 5*; STAT1 activator: 142*; FLuc inhib CS: 42

Results for O=C(Nc1cccc2nsnc12)c1ccc(-c2ccc(Br)cc2)o1 ?
APP 5'UTR act: 14; FLuc stim CS: 1; NF-kB neuron act: 1.6; Pf gametocyte: -4; STAT1 activator: 101; FLuc inhib CS: -2

What do the screens show for `CCCC(=O)Nc1cc(-c2nc3ncccc3o2)ccc1C`?
APP 5'UTR act: -5; FLuc stim CS: 1; NF-kB neuron act: 1.2; STAT1 activator: 95; FLuc inhib CS: -2

What do the screens show for `c1ccc(-n2nnnc2SCc2cn3ccccc3n2)cc1`?
APP 5'UTR act: 0; FLuc stim CS: 0.9; NF-kB neuron act: 1.4; Pf gametocyte: 16; STAT1 activator: 92; FLuc inhib CS: 6

What do the screens show for `O=C(NNC1=NS(=O)(=O)c2ccccc21)c1ccc(Cl)cc1`?
APP 5'UTR act: -1; FLuc stim CS: 0.2; NF-kB neuron act: 1.5; Pf gametocyte: 3; STAT1 activator: 95; FLuc inhib CS: 84*

Results for O=C1CCC[C@@H]2Cc3[nH]c4c(Cl)ccc(Cl)c4c3[C@@H]3CCN1[C@H]23 ?
Pf gametocyte: 9

Results for Cc1nc2ccc(-c3nc4cc(N)ccc4o3)cc2[nH]1 ?
APP 5'UTR act: -22; FLuc stim CS: 0.2; NF-kB neuron act: 1.7; Pf gametocyte: 6; STAT1 activator: 116; FLuc inhib CS: 78*

What do the screens show for `Cc1ccc(C#N)c(SCc2ccccc2F)n1`?
Pf gametocyte: 0

How did O=S(=O)(CCN(CCS(=O)(=O)C(F)(F)F)CC1CCCO1)C(F)(F)F (centres undefined) do in these assays?
APP 5'UTR act: 2; FLuc stim CS: 1; NF-kB neuron act: 0.89; STAT1 activator: 104; FLuc inhib CS: -4

Results for O=C(N/N=C/c1ccccc1)c1[nH]ncc1Br ?
APP 5'UTR act: 19; FLuc stim CS: 0.3; NF-kB neuron act: 2.5; Pf gametocyte: 2; STAT1 activator: 130*; FLuc inhib CS: 70*

How did CCCCCOc1ccc(OC(=O)c2ccncc2)cc1 do in these assays?
APP 5'UTR act: -12; FLuc stim CS: 1; NF-kB neuron act: 3.8*; STAT1 activator: 105; FLuc inhib CS: -2

Results for CCC(C(=O)NC1CCCCC1)n1c(SCc2cccc(C)c2)nc2ccncc21 (centres undefined) ?
APP 5'UTR act: 6; FLuc stim CS: 0.3; NF-kB neuron act: 0.97; STAT1 activator: 106; FLuc inhib CS: 68*

How did COC(=O)c1ccccc1NC(=O)c1ccc(-c2ccc(Br)cc2)o1 do in these assays?
APP 5'UTR act: -12; FLuc stim CS: 1.1; NF-kB neuron act: 0.75; STAT1 activator: 138*; FLuc inhib CS: -7

What do the screens show for `Nc1ncn(CC(=O)c2ccccc2)n1`?
APP 5'UTR act: 28; FLuc stim CS: 1.1; NF-kB neuron act: 6.2*; Pf gametocyte: -3; STAT1 activator: 98; FLuc inhib CS: -7

What do the screens show for `CCn1c(SCC(=O)OC)nnc1-c1c[nH]c2ccccc12`?
Pf gametocyte: -1

How did O=C(Nc1ccc(Cl)cn1)c1ccc2c(Cl)c3c(nc2c1)CCC3 do in these assays?
Pf gametocyte: 0

Results for CCOC(=O)Cc1cc(=O)n2[nH]c(-c3ccccc3)cc2n1 ?
APP 5'UTR act: 9; FLuc stim CS: 0.8; NF-kB neuron act: 1.4; STAT1 activator: 94; FLuc inhib CS: 20

How did CCOC(=O)c1cnc2c(C)cccc2c1NCCCN1CCOCC1 do in these assays?
Pf gametocyte: -15

What do the screens show for `O=C(CC1(O)C(=O)N(C/C=C/c2ccccc2)c2ccccc21)c1ccccn1` (centres undefined)?
APP 5'UTR act: -57; FLuc stim CS: 1; NF-kB neuron act: 3.8*; Pf gametocyte: -34; STAT1 activator: 94; FLuc inhib CS: -3

How did CC1CCc2c(sc(NC(=O)CN3CCN(C(=O)c4ccco4)CC3)c2C#N)C1 (centres undefined) do in these assays?
APP 5'UTR act: 4; FLuc stim CS: 1; NF-kB neuron act: 1.6; Pf gametocyte: 3; STAT1 activator: 95; FLuc inhib CS: -4

Results for Nc1nc(CSc2ccccn2)nc(Nc2ccccc2)n1 ?
APP 5'UTR act: 134; FLuc stim CS: 1; NF-kB neuron act: 4.7*; STAT1 activator: 148*; FLuc inhib CS: 3

What do the screens show for `CC(=O)N(c1ccccc1)c1nnc(-c2cnc(C)cn2)s1`?
APP 5'UTR act: 137*; FLuc stim CS: 0.9; NF-kB neuron act: 3.5*; Pf gametocyte: 4; STAT1 activator: 127; FLuc inhib CS: 8

How did CN1C(=O)/C(=C/c2ccccc2Cl)Sc2ccc(C(=O)NCc3cccnc3)cc21 do in these assays?
APP 5'UTR act: 25; FLuc stim CS: 1; NF-kB neuron act: 1.1; Pf gametocyte: 9; STAT1 activator: 103; FLuc inhib CS: -1

Results for Cc1ccc(C(=O)Nc2nnc(C3CCCCC3)s2)o1 ?
APP 5'UTR act: 113; FLuc stim CS: 0.5; NF-kB neuron act: 3.8*; STAT1 activator: 115; FLuc inhib CS: 52*

What do the screens show for `Nc1nc2n(n1)C(c1ccccc1Cl)CC(c1ccc(F)cc1)N2` (centres undefined)?
APP 5'UTR act: -10; FLuc stim CS: 1.1; NF-kB neuron act: 1.1; STAT1 activator: 101; FLuc inhib CS: -6

What do the screens show for `CN1CCN(/N=C/c2ccc(-c3ccccc3)cc2)CC1`?
APP 5'UTR act: 75; FLuc stim CS: 0.9; NF-kB neuron act: 3.8*; Pf gametocyte: 2; STAT1 activator: 116; FLuc inhib CS: 11

What do the screens show for `CC(=O)Cc1nsc(Nc2ccc3c(c2)OCCO3)n1`?
APP 5'UTR act: 92; FLuc stim CS: 0.9; NF-kB neuron act: 2.1; STAT1 activator: 148*; FLuc inhib CS: 10

What do the screens show for `COc1ccc(CCC(=O)N/N=C\c2cccs2)cc1`?
APP 5'UTR act: 14; FLuc stim CS: 1; NF-kB neuron act: 1.1; Pf gametocyte: -23; STAT1 activator: 105; FLuc inhib CS: -1

Results for CS(=O)(=O)c1ccc(S(=O)CC(=O)OCc2ccccc2)c([N+](=O)[O-])c1 (centres undefined) ?
APP 5'UTR act: -48; FLuc stim CS: 1.1; NF-kB neuron act: 0.18; Pf gametocyte: -17; STAT1 activator: 102; FLuc inhib CS: -5

Bioassay records as filed in PubChem.
